One compound from ChEMBL document CHEMBL6087468, “TKK130 is a 3-Hydroxy-Propanamidine (HPA) with Potent Antimalarial In Vivo Activity and a High Barrier to Resistance” (J Med Chem, 2025) can be followed below.

A word on the IC50: it is the concentration at which inhibition is half-maximal. For orientation: AUC(0-t) means exposure summed from dosing to a finite time, without extrapolation to infinity.

Data set [1] concerns Plasmodium falciparum. As to the kind of experiment: Antimalarial activity against Plasmodium falciparum Dd2 MMV183 harboring PfACoAS-mutant infected in human erythrocytes assessed as inhibition of parasite growth measured after 72 hrs incubation by [3H]hypoxanthine incorporation assay. Particulars: Dd2 MMV183, Erythrocyte. The data set is classed as functional, organism-based. The method in brief:
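Dd2 parent line, and mutants made from it by gene editing or drug selection. Growth inhibition measured by the 72 h [3H]hypoxanthine incorporation assay at Swiss TPH. Values are means of 2 independent biological replicates.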

Data set [2] can be described thus: Plasma stability at 37 °C measured as remaining drug at 6 hrs sampled in triplicate (concentration 25 ng/mL 2 (TKK130)). The data set is classed as ADME, cell-free. Conditions: human, at 25 ng/mL, read-out: Stability. The essentials: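 Fresh EDTA human plasma warmed to 37 °C, spiked to 25 ng/mL (0.5% methanol final), split into three fractions, shaken at 37 °C. Samples at 0, 2, 4, 6, 24, 48 h precipitated with ice-cold acetonitrile containing internal standard; LC–MS/MS. Recovery = analyte/IS area ratio relative to 0 h; triplicate.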

A short description of data set [3]: AUC (0 to t) in mouse infected with Plasmodium berghei at 10 mg/kg, po. The data set is classed as ADME, organism-based. Conditions: in vivo. The essentials:
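Single oral dose to P. berghei-infected mice, 2 mice per dose group. Blood sampled at 1, 4 and 24 h post-dose as dried blood spots, plus a blank "0 h" reading. Spots diluted 1:5 (3, 10 mg/kg) or 1:10 (30 mg/kg), then quantified by LC–MS/MS against a whole-blood calibration of 1.56–800 ng/mL with QCs at three levels.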

In data set [4] the target is Voltage-gated inwardly rectifying potassium channel KCNH2 (Homo sapiens, UniProt Q12809). Briefly: Inhibition of hERG by fluorescence polarization assay. The data set is classed as toxicity. (hERG is a cardiac potassium channel; its block is linked to QT prolongation.)
Chain of Voltage-gated inwardly rectifying potassium channel KCNH2 (Q12809 whole entry): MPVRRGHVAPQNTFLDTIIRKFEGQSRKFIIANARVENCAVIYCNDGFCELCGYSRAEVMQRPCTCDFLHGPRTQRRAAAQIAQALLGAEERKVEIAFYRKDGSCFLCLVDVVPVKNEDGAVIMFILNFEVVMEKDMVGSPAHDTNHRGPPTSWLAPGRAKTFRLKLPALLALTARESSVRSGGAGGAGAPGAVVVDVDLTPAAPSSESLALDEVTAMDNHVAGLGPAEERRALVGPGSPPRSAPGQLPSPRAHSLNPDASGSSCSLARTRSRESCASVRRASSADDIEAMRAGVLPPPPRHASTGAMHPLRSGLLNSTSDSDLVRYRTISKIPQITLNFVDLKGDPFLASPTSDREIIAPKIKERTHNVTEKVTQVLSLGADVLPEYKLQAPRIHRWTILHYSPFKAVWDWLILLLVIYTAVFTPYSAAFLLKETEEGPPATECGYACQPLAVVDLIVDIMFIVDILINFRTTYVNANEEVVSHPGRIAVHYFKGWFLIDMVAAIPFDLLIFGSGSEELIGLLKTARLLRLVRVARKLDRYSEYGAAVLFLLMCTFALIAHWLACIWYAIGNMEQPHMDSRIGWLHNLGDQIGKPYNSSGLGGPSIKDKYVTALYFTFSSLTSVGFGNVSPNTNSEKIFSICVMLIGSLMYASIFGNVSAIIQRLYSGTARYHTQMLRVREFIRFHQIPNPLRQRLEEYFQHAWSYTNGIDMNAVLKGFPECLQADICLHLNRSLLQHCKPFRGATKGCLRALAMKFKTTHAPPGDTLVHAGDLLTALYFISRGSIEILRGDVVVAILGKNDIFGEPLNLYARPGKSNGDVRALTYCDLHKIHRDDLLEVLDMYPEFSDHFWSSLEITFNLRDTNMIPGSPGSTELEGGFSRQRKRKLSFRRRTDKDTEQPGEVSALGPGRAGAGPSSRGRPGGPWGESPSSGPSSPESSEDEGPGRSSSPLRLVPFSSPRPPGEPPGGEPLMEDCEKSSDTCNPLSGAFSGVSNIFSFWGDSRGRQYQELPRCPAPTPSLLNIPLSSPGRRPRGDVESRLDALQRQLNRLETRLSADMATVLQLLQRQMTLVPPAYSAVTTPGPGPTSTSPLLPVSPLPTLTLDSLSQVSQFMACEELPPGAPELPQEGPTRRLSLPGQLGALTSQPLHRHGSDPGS

For `Cl.N=C(CC(O)c1cc2c(F)cc(F)cc2c2cc(C(F)(F)F)ccc12)Nc1ccc(F)cc1` (centres undefined), the 50% inhibitory concentration (IC50) in data set [1] came out at 13 nM; in data set [4] it was 300 nM. The remaining at 6 h, 25 ng/mL in data set [2] worked out at 91.9%. The compound also returned an AUC(0-t) in data set [3] of 11600 ng·h/mL.
